# Several values for one entry are separate records, joined by “and”; a condition that tells them apart may be missing. Identical values can stand only once.
# Key:
# [1] = Treatment-emergent adverse events; format: in vivo, Japanese patients
# [2] = test system: phospho‐AKT; settings: read-out: calculated in vitro IC90 for phospho‐AKT inhibition; measure of PI3K pathway pharmacodynamic activity; ref not given; cited from earlier work
# [3] = test system: relapsed or refractory marginal zone lymphoma; assay: Investigator-assessed response; format: in vivo, Japanese patients
# How it was run: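 Investigator-assessed response by Lugano criteria in the full analysis set (all treated patients). Patients received 10 or 20 mg QD orally for 8 weeks, then the same dose QW. CT, FDG-PET or PET-CT was chosen by subtype, using the same technique as at screening. Scans ran every 8 weeks through week 24, every 12 weeks through week 96, then every 24 weeks until progression.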
# [4] = Any TEAE, QD dosing period (n = 17)
# [5] = Any TEAE, QW dosing period (n = 12)
# [6] = Grade ≥3 TEAE, QD dosing period (n = 17)
# [7] = Grade ≥3 TEAE, QW dosing period (n = 12)
# [8] = two responders with MZL, individual values
smiles,measurement,setting,value
CCOc1c([C@H](C)n2nc(C)c3c(N)ncnc32)cc(Cl)c(F)c1[C@@H]1CNC(=O)C1 [parsaclisib],Serious TEAE of pyrexia,[1]; 2 patients,11.8%
same,"rash (AESI), severity",[1]; 3 patients,2 patients with grade 1 and 1 patient with grade 2
same,nausea (TEAE),"[1]; 4 of 17 patients, total",23.5%
same,pyrexia (TEAE),"[1]; 4 of 17 patients, total",23.5%
same,Serious TEAEs,[1]; 5 patients,29.4%
same,TEAEs leading to dose reduction,[1]; 5 patients,29.4%
same,decreased neutrophil count leading to dose interruption,[1]; 5 patients,29.4%
same,constipation (TEAE),"[1]; 6 of 17 patients, total",35.3%
same,Adverse events of special interest,[1]; 7 patients,41.2%
same,TEAEs of grade 3 or higher,[1]; 11 patients,64.7%
same,Constipation,[1]; [4],4 (23.5) n (%)
same,Cough,[1]; [4],2 (11.8) n (%)
same,Cystitis,[1]; [4],1 (5.9) n (%)
same,Diarrhea,[1]; [4],0 (0.0) n (%)
same,Drug eruption,[1]; [4],3 (17.6) n (%)
same,Dry eye,[1]; [4],0 (0.0) n (%)
same,Dry skin,[1]; [4],2 (11.8) n (%)
same,Fall,[1]; [4],2 (11.8) n (%)
same,Gastritis,[1]; [4],2 (11.8) n (%)
same,Headache,[1]; [4],2 (11.8) n (%)
same,Hyperkalemia,[1]; [4],0 (0.0) n (%)
same,Hypoalbuminemia,[1]; [4],2 (11.8) n (%)
same,Insomnia,[1]; [4],0 (0.0) n (%)
same,Myalgia,[1]; [4],1 (5.9) n (%)
same,Nasopharyngitis,[1]; [4],0 (0.0) n (%)
same,Nausea,[1]; [4],2 (11.8) n (%)
same,Pyrexia,[1]; [4],3 (17.6) n (%)
same,Rash,[1]; [4],1 (5.9) n (%)
same,Stomatitis,[1]; [4],2 (11.8) n (%)
same,Upper respiratory tract infection,[1]; [4],2 (11.8) n (%)
same,Constipation,[1]; [5],2 (16.7) n (%)
same,Cough,[1]; [5],0 (0.0) n (%)
same,Cystitis,[1]; [5],1 (8.3) n (%)
same,Diarrhea,[1]; [5],3 (25.0) n (%)
same,Drug eruption,[1]; [5],0 (0.0) n (%)
same,Dry eye,[1]; [5],2 (16.7) n (%)
same,Dry skin,[1]; [5],0 (0.0) n (%)
same,Fall,[1]; [5],0 (0.0) n (%)
same,Gastritis,[1]; [5],0 (0.0) n (%)
same,Headache,[1]; [5],1 (8.3) n (%)
same,Hyperkalemia,[1]; [5],2 (16.7) n (%)
same,Hypoalbuminemia,[1]; [5],0 (0.0) n (%)
same,Insomnia,[1]; [5],3 (25.0) n (%)
same,Myalgia,[1]; [5],1 (8.3) n (%)
same,Nasopharyngitis,[1]; [5],3 (25.0) n (%)
same,Nausea,[1]; [5],3 (25.0) n (%)
same,Pyrexia,[1]; [5],1 (8.3) n (%)
same,Rash,[1]; [5],2 (16.7) n (%)
same,Stomatitis,[1]; [5],0 (0.0) n (%)
same,Upper respiratory tract infection,[1]; [5],0 (0.0) n (%)
same,Constipation,"[1]; Any TEAE, Total (N = 17)",6 (35.3) n (%)
same,Cough,"[1]; Any TEAE, Total (N = 17)",2 (11.8) n (%)
same,Cystitis,"[1]; Any TEAE, Total (N = 17)",2 (11.8) n (%)
same,Diarrhea,"[1]; Any TEAE, Total (N = 17)",3 (17.6) n (%)
same,Drug eruption,"[1]; Any TEAE, Total (N = 17)",3 (17.6) n (%)
same,Dry eye,"[1]; Any TEAE, Total (N = 17)",2 (11.8) n (%)
same,Dry skin,"[1]; Any TEAE, Total (N = 17)",2 (11.8) n (%)
same,Fall,"[1]; Any TEAE, Total (N = 17)",2 (11.8) n (%)
same,Gastritis,"[1]; Any TEAE, Total (N = 17)",2 (11.8) n (%)
same,Headache,"[1]; Any TEAE, Total (N = 17)",3 (17.6) n (%)
same,Hyperkalemia,"[1]; Any TEAE, Total (N = 17)",2 (11.8) n (%)
same,Hypoalbuminemia,"[1]; Any TEAE, Total (N = 17)",2 (11.8) n (%)
same,Insomnia,"[1]; Any TEAE, Total (N = 17)",3 (17.6) n (%)
same,Myalgia,"[1]; Any TEAE, Total (N = 17)",2 (11.8) n (%)
same,Nasopharyngitis,"[1]; Any TEAE, Total (N = 17)",3 (17.6) n (%)
same,Nausea,"[1]; Any TEAE, Total (N = 17)",4 (23.5) n (%)
same,Pyrexia,"[1]; Any TEAE, Total (N = 17)",4 (23.5) n (%)
same,Rash,"[1]; Any TEAE, Total (N = 17)",3 (17.6) n (%)
same,Stomatitis,"[1]; Any TEAE, Total (N = 17)",2 (11.8) n (%)
same,Upper respiratory tract infection,"[1]; Any TEAE, Total (N = 17)",2 (11.8) n (%)
same,Constipation,[1]; [6],0 (0.0) n (%)
same,Cough,[1]; [6],0 (0.0) n (%)
same,Cystitis,[1]; [6],0 (0.0) n (%)
same,Diarrhea,[1]; [6],0 (0.0) n (%)
same,Drug eruption,[1]; [6],0 (0.0) n (%)
same,Dry eye,[1]; [6],0 (0.0) n (%)
same,Dry skin,[1]; [6],0 (0.0) n (%)
same,Fall,[1]; [6],0 (0.0) n (%)
same,Gastritis,[1]; [6],0 (0.0) n (%)
same,Headache,[1]; [6],0 (0.0) n (%)
same,Hyperkalemia,[1]; [6],0 (0.0) n (%)
same,Hypoalbuminemia,[1]; [6],1 (5.9) n (%)
same,Insomnia,[1]; [6],0 (0.0) n (%)
same,Myalgia,[1]; [6],0 (0.0) n (%)
same,Nasopharyngitis,[1]; [6],0 (0.0) n (%)
same,Nausea,[1]; [6],0 (0.0) n (%)
same,Pyrexia,[1]; [6],0 (0.0) n (%)
same,Rash,[1]; [6],0 (0.0) n (%)
same,Stomatitis,[1]; [6],0 (0.0) n (%)
same,Upper respiratory tract infection,[1]; [6],0 (0.0) n (%)
same,Constipation,[1]; [7],0 (0.0) n (%)
same,Cough,[1]; [7],0 (0.0) n (%)
same,Cystitis,[1]; [7],0 (0.0) n (%)
same,Diarrhea,[1]; [7],0 (0.0) n (%)
same,Drug eruption,[1]; [7],0 (0.0) n (%)
same,Dry eye,[1]; [7],0 (0.0) n (%)
same,Dry skin,[1]; [7],0 (0.0) n (%)
same,Fall,[1]; [7],0 (0.0) n (%)
same,Gastritis,[1]; [7],0 (0.0) n (%)
same,Headache,[1]; [7],0 (0.0) n (%)
same,Hyperkalemia,[1]; [7],0 (0.0) n (%)
same,Hypoalbuminemia,[1]; [7],0 (0.0) n (%)
same,Insomnia,[1]; [7],0 (0.0) n (%)
same,Myalgia,[1]; [7],0 (0.0) n (%)
same,Nasopharyngitis,[1]; [7],0 (0.0) n (%)
same,Nausea,[1]; [7],0 (0.0) n (%)
same,Pyrexia,[1]; [7],0 (0.0) n (%)
same,Rash,[1]; [7],0 (0.0) n (%)
same,Stomatitis,[1]; [7],0 (0.0) n (%)
same,Upper respiratory tract infection,[1]; [7],0 (0.0) n (%)
same,Constipation,"[1]; Grade ≥3 TEAE, Total (N = 17)",0 (0.0) n (%)
same,Cough,"[1]; Grade ≥3 TEAE, Total (N = 17)",0 (0.0) n (%)
same,Cystitis,"[1]; Grade ≥3 TEAE, Total (N = 17)",0 (0.0) n (%)
same,Diarrhea,"[1]; Grade ≥3 TEAE, Total (N = 17)",0 (0.0) n (%)
same,Drug eruption,"[1]; Grade ≥3 TEAE, Total (N = 17)",0 (0.0) n (%)
same,Dry eye,"[1]; Grade ≥3 TEAE, Total (N = 17)",0 (0.0) n (%)
same,Dry skin,"[1]; Grade ≥3 TEAE, Total (N = 17)",0 (0.0) n (%)
same,Fall,"[1]; Grade ≥3 TEAE, Total (N = 17)",0 (0.0) n (%)
same,Gastritis,"[1]; Grade ≥3 TEAE, Total (N = 17)",0 (0.0) n (%)
same,Headache,"[1]; Grade ≥3 TEAE, Total (N = 17)",0 (0.0) n (%)
same,Hyperkalemia,"[1]; Grade ≥3 TEAE, Total (N = 17)",0 (0.0) n (%)
same,Hypoalbuminemia,"[1]; Grade ≥3 TEAE, Total (N = 17)",1 (5.9) n (%)
same,Insomnia,"[1]; Grade ≥3 TEAE, Total (N = 17)",0 (0.0) n (%)
same,Myalgia,"[1]; Grade ≥3 TEAE, Total (N = 17)",0 (0.0) n (%)
same,Nasopharyngitis,"[1]; Grade ≥3 TEAE, Total (N = 17)",0 (0.0) n (%)
same,Nausea,"[1]; Grade ≥3 TEAE, Total (N = 17)",0 (0.0) n (%)
same,Pyrexia,"[1]; Grade ≥3 TEAE, Total (N = 17)",0 (0.0) n (%)
same,Rash,"[1]; Grade ≥3 TEAE, Total (N = 17)",0 (0.0) n (%)
same,Stomatitis,"[1]; Grade ≥3 TEAE, Total (N = 17)",0 (0.0) n (%)
same,Upper respiratory tract infection,"[1]; Grade ≥3 TEAE, Total (N = 17)",0 (0.0) n (%)
same,patients with at least one TEAE,[1]; N = 17,all patients
same,neutropenia leading to dose interruption,[1]; additional 2 patients,11.8%
same,serious TEAE of pancreatitis,"[1]; dose interruption on both occurrences, responded to corticosteroid","One patient experienced a serious TEAE of pancreatitis (grade 2, study days 78 and 145)"
same,TEAEs leading to dose interruption,[1]; during QD dosing,7 patients
same,TEAEs leading to dose reduction,[1]; during QD dosing,2 patients
same,TEAEs leading to dose interruption,[1]; during QW dosing,4 patients
same,TEAEs leading to dose reduction,[1]; during QW dosing,3 patients
same,Varicella zoster infection (AESI),"[1]; grade 2 in severity, led to parsaclisib discontinuation",1 patient
same,TEAEs leading to parsaclisib dose reduction (terms),"[1]; human, in vivo, oral","febrile neutropenia (1 patient), drug eruption and neutropenia in a single patient during the QD period, pancreatitis and pancreatitis relapsing in a single patient, and diarrhea (1 patient) and exfoliative dermatitis (1 patient) during the QW period"
same,"febrile neutropenia (AESI), occurrence and severity","[1]; human, in vivo, oral",Two patients experienced grade 3
same,"exfoliative dermatitis (AESI), occurrence and severity","[1]; human, in vivo, oral, 64 day",One patient experienced grade 1
same,Nonhematologic grade 3 or higher TEAEs occurring in 1 patient each,[1]; in vivo,"bile duct stenosis (secondary to pancreatitis), hypoalbuminemia, and lymphoma progression (metastases to meninges [lymphomatous meningitis])"
same,Other serious TEAEs experienced by 1 patient each,[1]; in vivo,"diarrhea, enteritis infection, febrile neutropenia, metastases to meninges, and pancreatitis"
same,TEAEs with a fatal outcome,[1]; in vivo,no TEAEs with a fatal outcome
same,"diarrhea (AESI), longest time to resolution",[1]; individual patients,14 days and 18 days and 67 days
same,"diarrhea (AESI), time to first onset",[1]; individual patients,70 days and 108 days and 305 days
same,"febrile neutropenia (AESI), time to onset",[1]; individual patients,28 days and 63 days
same,"febrile neutropenia (AESI), time to resolution",[1]; individual patients,10 days and 2 days
same,"rash (AESI), longest time to resolution",[1]; individual patients,5 days and 8 days and 23 days
same,"rash (AESI), time to onset of first occurrence",[1]; individual patients,11 days and 50 days and 312 days
same,"Varicella zoster infection (AESI), onset",[1]; one patient,33 days
same,"Varicella zoster infection (AESI), resolution",[1]; one patient,21 days
same,"exfoliative dermatitis (AESI), onset",[1]; one patient,64 days
same,"exfoliative dermatitis (AESI), resolution",[1]; one patient,36 days
same,"diarrhea (AESI), severity","[1]; three patients, none led to discontinuation",1 patient with grade 1 and 2 patients with grade 2
same,IC90,[2],40 nM
same,"BOR, CMR/CR",[3]; MZL (n = 2),0 (0.0) n (%)
same,"BOR, NMR/SD",[3]; MZL (n = 2),0 (0.0) n (%)
same,"BOR, PMD/PD",[3]; MZL (n = 2),0 (0.0) n (%)
same,"BOR, PMR/PR",[3]; MZL (n = 2),2 (100) n (%)
same,Objective response,[3]; MZL (n = 2),2 (100.0) n (%)
same,"BOR, Not assessed","[3]; MZL (n = 2), no postbaseline response data available",0 (0.0) n (%)
same,ORR,"[3]; MZL, 2 of 2 patients",100%
same,observed PFS,[3]; [8],16.7 months and 22.0 months
same,observed response duration,[3]; [8],14.8 months and 16.8 months

# — PMC9128166 (Cancer Science, 2022)
